Screening results from PubChem BioAssay.
Shown are actives, neighbours in structure and some others; about 1.5% of the full set was active somewhere.
APJ ag = activates the human apelin receptor APJ; P35414; CHO-K1 APJ PathHunter beta-arrestin, luminescence; 0% DMSO wells, 100% apelin; activation, % at 20 µM; 330,000 compounds, 0.11% hits;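 active means activation more than six SD over the plate average, tested at 20 µM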;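 further: 0% = DMSO alone and 100% = apelin-13 at 10 nM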
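Assay system: engineered CHO-K1 APJ arrestin reporter cells; Amount: 1000 CHO-K1 reporter cells seeded per well; Dosing: one dose, 20 µM compound, 1% DMSO; Times: compound stimulation 90 min at 25 °C, detection 60 min; Measured by: luminescent beta-gal fragment complementation, chemiluminescent substrate; Read-out: APJ–arrestin association signal; Controls: DMSO vs Apelin-13 10 nM.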
APJ antagonist = antagonists of human APJ apelin receptor | AID 2521 | CHO-K1 APJ beta-arrestin complementation, luminescence | 330,000 compounds, 0.32% hits | P35414 | inhibition, % at 20 µM;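 active means inhibition above about 40% at 20 µM, limit read from the data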;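 further: cells challenged with 10 nM apelin-13 agonist together with compound; plate controls were apelin-13 plus DMSO wells for no effect and DMSO wells lacking apelin-13 for full effect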
EBI2 antag = antagonists of human EBI2 receptor; P32249; EBI2 beta-arrestin recruitment, luminescence, 7a,25-OHC stimulated; inhibition, % at 5 µM; 360,000 compounds, 0.81% hits; AID 651636; in the data active means inhibition above about 38%;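 further: enzyme fragment complementation signal reports receptor beta-arrestin coupling in cells; 0% = agonist plus DMSO wells and 100% = wells without agonist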
CXCR6 block = inhibitors of human CXCR6 receptor; O00574; CHO-K1 PathHunter CXCR6 beta-arrestin, luminescence; inhibition, % at 20 µM; 360,000 compounds, 0.36% hits; AID 602244; in the data active means inhibition above about 34%, passing the limit was not always enough;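 further: antagonist mode with CXCL16 agonist at 10 nM final; 0% = 10 nM CXCL16 with DMSO and 100% = unstimulated wells without agonist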
CCR6 antag = blocks CCL20-driven beta-arrestin recruitment at human CCR6. 340,000 compounds, 0.49% hits. inhibition, % at 20 µM. CHO-K1 CCR6 PathHunter beta-arrestin, luminescence, CCL20-stimulated. AID 493098;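 active means compounds whose inhibition of the agonist-driven luminescence signal at 20 µM reaches about 50%, limit read from the data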;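 further: cells stimulated with CCL20 at 14 nM final; plate controls were DMSO with CCL20 for no effect and DMSO without agonist for full effect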
Target sequence (P51684 whole entry, looked up): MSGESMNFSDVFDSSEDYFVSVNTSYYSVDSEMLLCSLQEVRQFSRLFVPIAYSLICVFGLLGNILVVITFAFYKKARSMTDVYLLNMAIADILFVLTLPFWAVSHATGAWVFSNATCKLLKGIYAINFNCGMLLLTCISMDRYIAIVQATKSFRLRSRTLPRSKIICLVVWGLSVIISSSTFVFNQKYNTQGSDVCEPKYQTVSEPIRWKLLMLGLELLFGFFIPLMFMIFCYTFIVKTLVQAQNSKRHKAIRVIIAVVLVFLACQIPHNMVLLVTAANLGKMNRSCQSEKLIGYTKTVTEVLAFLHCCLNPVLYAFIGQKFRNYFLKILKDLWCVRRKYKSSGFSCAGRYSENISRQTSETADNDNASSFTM
EBI2 conf = EBI2 (human) antagonism, single concentration confirmation; shares compounds with EBI2 antag; EBI2 beta-arrestin luminescence, 7a,25-OHC antagonism; inhibition, % at 5 µM; 2,400 compounds, 29% hits; AID 651997;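 active means inhibition of at least 50%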
EBI2 ag = EBI2 agonism counter-screen; AID 652000; shares compounds with EBI2 antag; 2,400 tested, under 10 active; activation, % at 5 µM; EBI2-expressing cells, agonist mode, luminescence, 60 min; 0% vehicle, 100% 7α,25-dihydroxycholesterol control;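 active means activation of at least 50%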
bGal counter = inhibits E. coli beta-galactosidase, counter-screen for EBI2 antagonists. shares compounds with EBI2 antag. purified beta-galactosidase, luminescent Galacton Star, 15 min. inhibition, % at 5 µM. 2,400 compounds, 1% hits. AID 652176;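 active means replicate-average signal at least 3 plate SD below neutral wells, shown as high inhibition, flagging enzyme-inhibiting false positives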;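 further: 0% = DMSO wells with enzyme and 100% = wells lacking enzyme; higher means stronger loss of beta-gal luminescence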
* marks the source's active call; other numbers are inactive results.

Results for Cc1ccc(CN2C(=O)C(C)Sc3ccc(C#N)cc32)cc1 (stereo unspecified) ?
EBI2 antag: -5; CXCR6 block: -3

Results for COc1cc(CN2CCN(C(=O)c3ccc(-c4ccccc4)cc3)CC2)cc(OC)c1OC ?
APJ ag: -3; APJ antagonist: -4; EBI2 antag: 48*; CXCR6 block: 10; CCR6 antag: 8; EBI2 conf: 32; EBI2 ag: 0; bGal counter: 8

How did COc1ccc([N+](=O)[O-])cc1NC(=O)C(C)N(C)Cc1ccc(Br)cc1 (stereo unspecified) do in these assays?
APJ ag: -3; APJ antagonist: 9; EBI2 antag: 37; CXCR6 block: 12; CCR6 antag: 17

What do the screens show for `O=C(COc1ccc2ccccc2c1)Nc1ccc(S(=O)(=O)N2CCCCCC2)cc1`?
APJ ag: 3; APJ antagonist: 4; EBI2 antag: 56*; CXCR6 block: -12; CCR6 antag: 10; EBI2 conf: 12; EBI2 ag: 1; bGal counter: 9

How did COc1ccc(CNC(=O)C2CCN(S(=O)(=O)c3ccc(Br)s3)CC2)cc1 do in these assays?
APJ ag: -1; APJ antagonist: 5; EBI2 antag: 68*; CXCR6 block: 7; CCR6 antag: 21; EBI2 conf: 32; EBI2 ag: -2; bGal counter: -9

What do the screens show for `COc1ccc(NC(=O)/C(C#N)=C/c2c(C)nn(-c3ccc(F)cc3)c2Cl)cc1OC`?
APJ ag: 5; APJ antagonist: 0; EBI2 antag: 70*; CXCR6 block: -2; CCR6 antag: 12; EBI2 conf: 53*; EBI2 ag: 0; bGal counter: -13

How did COc1ccc(CCN2CC(C(=O)N(C)CCOc3ccccc3)CCC2=O)cc1 (stereo unspecified) do in these assays?
APJ ag: 1; APJ antagonist: 24; EBI2 antag: 42; CXCR6 block: -7; CCR6 antag: 8

Results for CCC1NC(=O)c2cc3ccccc3cc2-n2c1nc1ccc(F)cc1c2=O (stereo unspecified) ?
EBI2 antag: 8; CXCR6 block: -10

What do the screens show for `O=[N+]([O-])c1cccnc1S(=O)(=O)c1ccccc1`?
APJ ag: 0; APJ antagonist: 2; EBI2 antag: -22; CXCR6 block: 8; CCR6 antag: 19

Results for CN1CCN(C(=O)c2ccc(-n3cccc3)cc2)CC1 ?
APJ ag: 1; APJ antagonist: 8; EBI2 antag: 34*; CXCR6 block: 0; CCR6 antag: -17; EBI2 conf: 23; EBI2 ag: 0; bGal counter: -16

What do the screens show for `CCc1ccc(CN(C)C(=O)c2cc(=O)c3ccccc3o2)cc1`?
APJ ag: -3; APJ antagonist: 8; EBI2 antag: 86*; CXCR6 block: 8; CCR6 antag: 9; EBI2 conf: 65*; EBI2 ag: 0; bGal counter: -11

Results for CCOc1ccc(NC(=S)Nc2cc(-c3ccccc3)[nH]n2)cc1 ?
APJ ag: -3; APJ antagonist: 10; EBI2 antag: 42*; CXCR6 block: -3; CCR6 antag: 0; EBI2 conf: 19; EBI2 ag: 0; bGal counter: 6

Results for COc1ccc2nc3cc(Cl)ccc3c(Nc3ccc(O)c(CN4CCN(C)CC4)c3)c2c1 ?
EBI2 antag: -30; CXCR6 block: 10; CCR6 antag: 17

How did CN1CCN(C(=O)c2ccc(CSc3ccc(Cl)cc3)cc2)CC1 do in these assays?
APJ ag: -1; APJ antagonist: 7; EBI2 antag: 4; CXCR6 block: -9; CCR6 antag: 15

How did CCn1cc(C(=O)NN)c(=O)c2cc(F)c(NC3CCCCC3)cc21 do in these assays?
APJ ag: 1; APJ antagonist: 6; EBI2 antag: 91*; CXCR6 block: 7; CCR6 antag: 3; EBI2 conf: 62*; EBI2 ag: 1; bGal counter: 1

How did Cc1ccc(/C=C/C(=O)N2CCCN(C(=O)/C=C/c3ccc(C)cc3)CC2)cc1 do in these assays?
APJ ag: 0; APJ antagonist: -5; EBI2 antag: 94*; CXCR6 block: -14; CCR6 antag: -8; EBI2 conf: 82*; EBI2 ag: 1; bGal counter: -1

Results for COC(=O)c1ccc(CN2C(=O)NC(Cc3c[nH]c4ccccc34)C2=O)cc1 (stereo unspecified) ?
APJ ag: 0; APJ antagonist: -10; EBI2 antag: 5; CXCR6 block: -2; CCR6 antag: 4

Results for CCOC(=O)C1CCCN(Cc2sccc2C)C1 (stereo unspecified) ?
APJ ag: 3; APJ antagonist: 16; EBI2 antag: -17; CXCR6 block: 0; CCR6 antag: 8

Results for CCS(=O)(=O)N1CCN(C(=O)c2ccc(-c3ccccc3)cc2)CC1 ?
APJ ag: 1; APJ antagonist: 8; EBI2 antag: 83*; CXCR6 block: 1; CCR6 antag: -23; EBI2 conf: 56*; EBI2 ag: 0; bGal counter: -24

How did CN1C(=O)C(O)(CC(=O)c2ccccn2)c2cc(Br)ccc21 (stereo unspecified) do in these assays?
APJ ag: -2; APJ antagonist: 24; EBI2 antag: 36*; CXCR6 block: 9; CCR6 antag: 38; EBI2 conf: 29; EBI2 ag: -2; bGal counter: -8

How did CC1C(=O)N(Cc2cn(CC3CCCCC3)nn2)CCS(=O)(=O)N1Cc1ccc(-c2cccc(CO)c2)cc1 (stereo unspecified) do in these assays?
EBI2 antag: -1; CXCR6 block: -5

Results for O=C(COc1ccc(Cl)cc1)N1CCN(c2ncccn2)CC1 ?
APJ ag: -5; APJ antagonist: -22; EBI2 antag: 73*; CXCR6 block: -3; CCR6 antag: -14; EBI2 conf: 58*; EBI2 ag: 2; bGal counter: -2

Results for O=C(NC(=S)NNC(=O)c1ccccc1O)c1cccs1 ?
APJ ag: -4; APJ antagonist: 9; EBI2 antag: -8; CXCR6 block: 12; CCR6 antag: 17

How did Cc1ccc(/C=C2\SC(=S)N(c3cccnc3)C2=O)cc1 do in these assays?
APJ ag: -1; APJ antagonist: -15; EBI2 antag: 1; CXCR6 block: -2; CCR6 antag: 3
